Results published in ChEMBL document CHEMBL2163282, “Discovery and characterization of AZD9272 and AZD6538-Two novel mGluR5 negative allosteric modulators selected for clinical development” (Bioorg Med Chem Lett, 2012).
pIC50: −log10 of the molar value. Values after ≈ are worked out from the molar mass of the structure shown. Active and inactive are the calls of the source. No cut-off for these calls is given here.

Key:
[1] = biological target: Metabotropic glutamate receptor 8 (Homo sapiens) (UniProt O00222); test: Antagonist activity at mGluR8 assessed as effect on intracellular Ca2+ level up to 30 uM by cell based FLIPR assay; type: functional
Metabotropic glutamate receptor 8 (Homo sapiens), sequence (O00222 whole entry): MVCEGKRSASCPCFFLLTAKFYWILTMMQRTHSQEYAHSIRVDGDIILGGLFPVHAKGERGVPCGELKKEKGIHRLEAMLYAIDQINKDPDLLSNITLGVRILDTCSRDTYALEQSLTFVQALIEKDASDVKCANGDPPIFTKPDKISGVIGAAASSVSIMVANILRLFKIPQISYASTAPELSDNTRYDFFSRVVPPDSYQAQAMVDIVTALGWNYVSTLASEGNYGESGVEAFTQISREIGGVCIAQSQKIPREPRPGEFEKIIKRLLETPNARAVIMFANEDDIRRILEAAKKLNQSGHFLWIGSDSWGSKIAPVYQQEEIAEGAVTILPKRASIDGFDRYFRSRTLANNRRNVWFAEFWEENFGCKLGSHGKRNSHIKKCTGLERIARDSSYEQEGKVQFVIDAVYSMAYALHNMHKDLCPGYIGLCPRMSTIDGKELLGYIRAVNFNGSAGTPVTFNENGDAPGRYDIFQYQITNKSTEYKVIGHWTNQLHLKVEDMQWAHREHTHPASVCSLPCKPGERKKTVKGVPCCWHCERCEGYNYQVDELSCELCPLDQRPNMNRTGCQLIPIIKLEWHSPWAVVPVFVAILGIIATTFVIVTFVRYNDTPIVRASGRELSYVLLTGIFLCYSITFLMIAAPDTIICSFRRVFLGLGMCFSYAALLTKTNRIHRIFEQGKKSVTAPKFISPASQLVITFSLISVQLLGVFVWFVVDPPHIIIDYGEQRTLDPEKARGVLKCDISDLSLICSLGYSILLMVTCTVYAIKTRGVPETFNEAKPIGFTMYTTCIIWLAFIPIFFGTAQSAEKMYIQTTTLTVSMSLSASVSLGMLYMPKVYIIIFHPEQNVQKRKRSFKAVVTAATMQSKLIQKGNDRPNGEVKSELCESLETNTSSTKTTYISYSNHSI
In short: (§1)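 Each of the seven other mGluR subtypes was tested at concentrations up to 30 µM. Agonist, antagonist and positive allosteric modulator modes were each assessed. Read-out was the change in intracellular Ca2+ on FLIPR.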

[2] = biological target: Metabotropic glutamate receptor 3 (Homo sapiens) (UniProt Q14832); test: Positive allosteric modulation of mGluR3 assessed as effect on intracellular Ca2+ level up to 30 uM by cell based FLIPR assay; type: functional; in short: as §1
[3] = Equilibrium solubility of the compound […]; type: physicochemical
In short: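 Solubility was measured by a dried-DMSO rapid-throughput method.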

[4] = biological target: Metabotropic glutamate receptor 7 (Homo sapiens) (UniProt Q14831); test: Agonist activity at mGluR7 assessed as effect on intracellular Ca2+ level up to 30 uM by cell based FLIPR assay; type: functional; in short: as §1
Metabotropic glutamate receptor 7 (Homo sapiens), sequence (Q14831 whole entry): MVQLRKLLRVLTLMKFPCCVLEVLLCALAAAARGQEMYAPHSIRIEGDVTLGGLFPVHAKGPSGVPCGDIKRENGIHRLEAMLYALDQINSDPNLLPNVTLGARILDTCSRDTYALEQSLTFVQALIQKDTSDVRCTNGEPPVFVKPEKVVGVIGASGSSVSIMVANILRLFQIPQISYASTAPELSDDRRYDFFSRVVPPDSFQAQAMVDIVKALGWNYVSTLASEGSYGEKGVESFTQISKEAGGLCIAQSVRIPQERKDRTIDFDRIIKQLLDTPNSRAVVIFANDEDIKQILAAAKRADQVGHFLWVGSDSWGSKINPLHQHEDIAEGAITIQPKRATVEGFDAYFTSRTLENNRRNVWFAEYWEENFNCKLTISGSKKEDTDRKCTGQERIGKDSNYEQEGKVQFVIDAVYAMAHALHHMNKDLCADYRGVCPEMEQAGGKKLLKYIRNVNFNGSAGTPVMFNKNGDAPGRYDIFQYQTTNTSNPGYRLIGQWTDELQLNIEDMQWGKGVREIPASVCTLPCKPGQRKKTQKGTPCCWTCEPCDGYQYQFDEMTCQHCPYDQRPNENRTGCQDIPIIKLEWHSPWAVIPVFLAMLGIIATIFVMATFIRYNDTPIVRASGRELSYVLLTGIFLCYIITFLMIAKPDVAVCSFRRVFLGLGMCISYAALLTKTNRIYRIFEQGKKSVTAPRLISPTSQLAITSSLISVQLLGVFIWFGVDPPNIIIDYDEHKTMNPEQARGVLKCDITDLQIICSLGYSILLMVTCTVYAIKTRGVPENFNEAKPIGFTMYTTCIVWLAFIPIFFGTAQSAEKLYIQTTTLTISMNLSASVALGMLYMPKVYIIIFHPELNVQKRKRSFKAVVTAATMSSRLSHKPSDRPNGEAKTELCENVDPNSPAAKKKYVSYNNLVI

[5] = biological target: Metabotropic glutamate receptor 2 (Homo sapiens) (UniProt Q14416); test: Antagonist activity at mGluR2 assessed as effect on intracellular Ca2+ level up to 30 uM by cell based FLIPR assay; type: functional; in short: as §1
[6] = biological target: Metabotropic glutamate receptor 7 (Homo sapiens) (UniProt Q14831); test: Antagonist activity at mGluR7 assessed as effect on intracellular Ca2+ level up to 30 uM by cell based FLIPR assay; type: functional; in short: as §1
[7] = Ratio of drug level in brain to plasma of Sprague-Dawley rat at 3 umol/kg, po; type: ADME; details: read-out: BPR
In short: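 Rats were given an oral dose of 3 µmol/kg. Total brain exposure was compared with plasma exposure to give a brain-to-plasma ratio.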

[8] = biological target: Metabotropic glutamate receptor 8 (Homo sapiens) (UniProt O00222); test: Agonist activity at mGluR8 assessed as effect on intracellular Ca2+ level up to 30 uM by cell based FLIPR assay; type: functional; in short: as §1
[9] = Tmax in Sprague-Dawley rat at 3 umol/kg, po; type: ADME, organism-based; details: in vivo
In short: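 Male rats (n = 3) received a single oral dose of 3 µmol/kg. Vehicle was Polyvidon K30 1.7 mg/ml, sodium lauryl sulphate 0.34 mg/ml and glycerin 25.0 mg/ml in water. Plasma levels were measured by liquid–liquid extraction and reversed-phase LC-MS/MS (APCI or ESI).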

[10] = Intrinsic clearance in rat liver microsomes; type: ADME, Microsome; details: read-out: CLH
In short: (§2)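 Intrinsic clearance was determined in human or rat microsomes and expressed per min per mg protein.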

[11] = biological target: T1, Metabotropic glutamate receptor 5 (Homo sapiens, UniProt P41594); test: Negative allosteric modulation of human recombinant mGluR5 expressed in HEK293 cells expressing GLAST assessed as inhibition of DHPG-induced intracellular Ca2+ level after 30 mins by FLIPR assay
T1 sequence (P41594 21-1212 limits assumed): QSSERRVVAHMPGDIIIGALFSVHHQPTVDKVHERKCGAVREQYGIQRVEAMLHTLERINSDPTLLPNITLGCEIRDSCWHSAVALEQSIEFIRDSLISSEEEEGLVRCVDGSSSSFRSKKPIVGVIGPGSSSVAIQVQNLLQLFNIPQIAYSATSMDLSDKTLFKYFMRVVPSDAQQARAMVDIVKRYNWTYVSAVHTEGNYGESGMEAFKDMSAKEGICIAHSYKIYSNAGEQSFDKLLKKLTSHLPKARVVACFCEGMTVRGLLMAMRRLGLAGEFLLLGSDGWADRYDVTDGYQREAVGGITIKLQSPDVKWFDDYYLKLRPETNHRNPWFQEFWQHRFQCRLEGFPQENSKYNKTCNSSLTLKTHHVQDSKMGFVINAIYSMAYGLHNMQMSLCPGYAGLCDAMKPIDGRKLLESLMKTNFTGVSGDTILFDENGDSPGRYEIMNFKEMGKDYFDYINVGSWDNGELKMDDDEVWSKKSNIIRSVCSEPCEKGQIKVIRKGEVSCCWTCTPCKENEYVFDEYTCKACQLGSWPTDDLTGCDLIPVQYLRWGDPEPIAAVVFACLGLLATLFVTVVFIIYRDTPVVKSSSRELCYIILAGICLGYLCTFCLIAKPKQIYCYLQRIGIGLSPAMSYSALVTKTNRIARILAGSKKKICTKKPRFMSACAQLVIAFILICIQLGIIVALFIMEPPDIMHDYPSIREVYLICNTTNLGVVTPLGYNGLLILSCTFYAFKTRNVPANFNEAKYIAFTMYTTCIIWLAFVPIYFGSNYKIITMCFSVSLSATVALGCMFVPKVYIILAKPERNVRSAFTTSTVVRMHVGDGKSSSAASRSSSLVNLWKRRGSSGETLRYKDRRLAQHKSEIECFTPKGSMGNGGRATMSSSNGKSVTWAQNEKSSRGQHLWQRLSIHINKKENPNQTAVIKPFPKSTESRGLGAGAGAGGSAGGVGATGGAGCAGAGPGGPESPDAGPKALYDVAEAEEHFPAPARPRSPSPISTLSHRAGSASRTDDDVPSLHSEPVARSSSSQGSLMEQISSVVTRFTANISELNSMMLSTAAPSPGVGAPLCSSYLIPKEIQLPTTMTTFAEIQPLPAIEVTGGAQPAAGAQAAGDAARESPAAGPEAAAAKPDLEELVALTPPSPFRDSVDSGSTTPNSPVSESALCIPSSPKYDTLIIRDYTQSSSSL

[12] = biological target: T1, Metabotropic glutamate receptor 5; test: Negative allosteric modulation of human recombinant mGluR5 expressed in HEK293 cells expressing GLAST assessed as inhibition of DHPG-induced intracellular Ca2+ level at 0.001 to 3 uM after 30 mins by FLIPR assay; type: functional, cell-based
[13] = Terminal half life in Sprague-Dawley rat at 3 umol/kg, iv; type: ADME, organism-based; details: in vivo, read-out: beta t1/2 (converted)
In short: (§3)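 Male rats (n = 3) received a single intravenous dose of 3 µmol/kg. Vehicle was 40% w/w dimethylacetamide/40% w/w PEG 400/20% w/w water. Plasma drug was measured after liquid–liquid extraction by reversed-phase LC with APCI or ESI tandem MS.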

[14] = biological target: Metabotropic glutamate receptor 1 (Homo sapiens) (UniProt Q13255); test: Antagonist activity at mGluR1 assessed as effect on intracellular Ca2+ level up to 30 uM by cell based FLIPR assay; type: functional; in short: as §1
Metabotropic glutamate receptor 1 (Homo sapiens), sequence (Q13255 19-1194 limits assumed): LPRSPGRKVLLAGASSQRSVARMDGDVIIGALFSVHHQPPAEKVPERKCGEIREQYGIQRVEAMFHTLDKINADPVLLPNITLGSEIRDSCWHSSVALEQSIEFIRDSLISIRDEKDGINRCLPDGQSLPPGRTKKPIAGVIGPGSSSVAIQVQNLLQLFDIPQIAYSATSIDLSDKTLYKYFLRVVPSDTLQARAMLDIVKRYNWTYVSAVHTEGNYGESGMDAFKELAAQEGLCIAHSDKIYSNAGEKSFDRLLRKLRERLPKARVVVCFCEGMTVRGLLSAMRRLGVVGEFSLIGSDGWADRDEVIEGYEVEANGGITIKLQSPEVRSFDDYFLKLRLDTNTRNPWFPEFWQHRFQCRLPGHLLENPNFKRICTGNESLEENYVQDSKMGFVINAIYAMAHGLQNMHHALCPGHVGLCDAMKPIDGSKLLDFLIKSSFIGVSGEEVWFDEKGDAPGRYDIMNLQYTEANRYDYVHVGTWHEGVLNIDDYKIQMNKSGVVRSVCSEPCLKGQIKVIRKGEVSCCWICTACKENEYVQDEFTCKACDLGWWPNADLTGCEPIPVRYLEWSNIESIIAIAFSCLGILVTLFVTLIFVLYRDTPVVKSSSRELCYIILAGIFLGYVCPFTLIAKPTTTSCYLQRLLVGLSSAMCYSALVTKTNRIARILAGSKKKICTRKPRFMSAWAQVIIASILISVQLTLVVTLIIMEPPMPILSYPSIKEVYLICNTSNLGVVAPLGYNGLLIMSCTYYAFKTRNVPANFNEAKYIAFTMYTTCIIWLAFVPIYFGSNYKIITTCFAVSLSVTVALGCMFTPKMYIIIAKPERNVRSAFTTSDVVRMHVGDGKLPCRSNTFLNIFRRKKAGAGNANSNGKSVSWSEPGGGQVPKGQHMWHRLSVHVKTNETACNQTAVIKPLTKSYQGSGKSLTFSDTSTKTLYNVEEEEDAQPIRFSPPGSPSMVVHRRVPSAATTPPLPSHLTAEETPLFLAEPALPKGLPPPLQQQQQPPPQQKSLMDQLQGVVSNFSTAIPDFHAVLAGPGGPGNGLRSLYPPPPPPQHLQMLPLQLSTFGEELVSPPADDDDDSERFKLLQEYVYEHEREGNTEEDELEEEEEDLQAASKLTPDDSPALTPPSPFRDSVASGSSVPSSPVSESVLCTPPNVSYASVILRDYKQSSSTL

[15] = biological target: Metabotropic glutamate receptor 6 (Homo sapiens) (UniProt O15303); test: Agonist activity at mGluR6 assessed as effect on intracellular Ca2+ level up to 30 uM by cell based FLIPR assay; type: functional; in short: as §1
Metabotropic glutamate receptor 6 (Homo sapiens), sequence (O15303 whole entry): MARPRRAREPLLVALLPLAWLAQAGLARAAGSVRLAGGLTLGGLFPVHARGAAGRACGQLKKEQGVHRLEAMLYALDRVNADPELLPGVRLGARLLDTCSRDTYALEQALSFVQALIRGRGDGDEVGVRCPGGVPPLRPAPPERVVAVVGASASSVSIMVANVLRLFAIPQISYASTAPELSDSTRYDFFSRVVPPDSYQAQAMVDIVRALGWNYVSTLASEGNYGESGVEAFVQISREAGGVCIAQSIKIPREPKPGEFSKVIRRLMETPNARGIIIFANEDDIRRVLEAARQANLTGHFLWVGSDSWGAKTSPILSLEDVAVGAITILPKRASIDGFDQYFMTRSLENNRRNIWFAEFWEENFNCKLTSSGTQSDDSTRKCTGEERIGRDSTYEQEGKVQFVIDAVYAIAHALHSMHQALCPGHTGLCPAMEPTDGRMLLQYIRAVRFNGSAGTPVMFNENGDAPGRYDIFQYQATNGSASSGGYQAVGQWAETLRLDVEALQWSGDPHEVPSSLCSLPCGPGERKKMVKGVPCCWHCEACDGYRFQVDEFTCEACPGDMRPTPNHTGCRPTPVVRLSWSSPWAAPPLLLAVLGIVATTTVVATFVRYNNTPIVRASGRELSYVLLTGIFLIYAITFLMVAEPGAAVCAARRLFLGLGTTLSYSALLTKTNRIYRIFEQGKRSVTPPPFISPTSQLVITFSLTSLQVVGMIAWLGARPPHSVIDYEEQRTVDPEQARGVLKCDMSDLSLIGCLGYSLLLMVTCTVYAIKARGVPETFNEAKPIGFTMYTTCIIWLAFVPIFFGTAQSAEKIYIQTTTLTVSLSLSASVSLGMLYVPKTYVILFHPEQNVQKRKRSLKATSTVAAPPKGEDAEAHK

[16] = biological target: Metabotropic glutamate receptor 7 (Homo sapiens) (UniProt Q14831); test: Positive allosteric modulation of mGluR7 assessed as effect on intracellular Ca2+ level up to 30 uM by cell based FLIPR assay; type: functional; in short: as §1
[17] = Volume of distribution at steady state in Sprague-Dawley rat at 3 umol/kg, iv; type: ADME, organism-based; details: in vivo, read-out: Vdss; in short: as §3
[18] = Intrinsic clearance in human liver microsomes; type: ADME, Microsome; details: read-out: CLH; in short: as §2
[19] = biological target: Metabotropic glutamate receptor 5 (Rattus norvegicus) (UniProt P31424); test: Negative allosteric modulation of rat recombinant mGluR5 expressed in HEK293 cells expressing GLAST assessed as inhibition of DHPG-induced intracellular Ca2+ level at 0.001 to 3 uM after 30 mins by FLIPR assay; type: functional, cell-based
[20] = biological target: Metabotropic glutamate receptor 6 (Homo sapiens) (UniProt O15303); test: Antagonist activity at mGluR6 assessed as effect on intracellular Ca2+ level up to 30 uM by cell based FLIPR assay; type: functional; in short: as §1
[21] = biological target: Metabotropic glutamate receptor 8 (Homo sapiens) (UniProt O00222); test: Positive allosteric modulation of mGluR8 assessed as effect on intracellular Ca2+ level up to 30 uM by cell based FLIPR assay; type: functional; in short: as §1
[22] = biological target: Metabotropic glutamate receptor 2 (Homo sapiens) (UniProt Q14416); test: Positive allosteric modulation of mGluR2 assessed as effect on intracellular Ca2+ level up to 30 uM by cell based FLIPR assay; type: functional; in short: as §1
[23] = biological target: Metabotropic glutamate receptor 3 (Homo sapiens) (UniProt Q14832); test: Antagonist activity at mGluR3 assessed as effect on intracellular Ca2+ level up to 30 uM by cell based FLIPR assay; type: functional; in short: as §1
[24] = biological target: Metabotropic glutamate receptor 5 (Rattus norvegicus) (UniProt P31424); test: (§4) Negative allosteric modulation of rat recombinant mGluR5 expressed in HEK293 cells expressing GLAST assessed as inhibition of DHPG-induced intracellular Ca2+ level after 30 mins by FLIPR assay; type: functional, cell-based
In short: (§5)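 Human or rat mGluR5 expressed recombinantly in HEK293 cells that constitutively express the glutamate/aspartate transporter (mGluR5-GHEK). Intracellular Ca2+ rise evoked by DHPG was read on FLIPR. Potency was taken from test-compound inhibition of that response. Mean of 3 separate experiments.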

[25] = biological target: Metabotropic glutamate receptor 5 (Rattus norvegicus, UniProt P31424); test: as §4; type: functional, cell-based; in short: as §5
[26] = biological target: T1, Metabotropic glutamate receptor 5; test: Negative allosteric modulation of human recombinant mGluR5 expressed in HEK293 cells expressing GLAST assessed as inhibition of ATP-induced intracellular Ca2+ level at 10 uM after 30 mins by FLIPR assay; type: functional, cell-based
In short: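 FLIPR intracellular Ca2+ readout in background GHEK cells (HEK293 with glutamate/aspartate transporter, lacking mGluR5), stimulated with 10 µM ATP; test compound at 10 µM to check off-target inhibition.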

[27] = biological target: Metabotropic glutamate receptor 6 (Homo sapiens) (UniProt O15303); test: Positive allosteric modulation of mGluR6 assessed as effect on intracellular Ca2+ level up to 30 uM by cell based FLIPR assay; type: functional; in short: as §1
[28] = biological target: Metabotropic glutamate receptor 1 (Homo sapiens) (UniProt Q13255); test: Positive allosteric modulation of mGluR1 assessed as effect on intracellular Ca2+ level up to 30 uM by cell based FLIPR assay; type: functional; in short: as §1
[29] = biological target: Metabotropic glutamate receptor 4 (Homo sapiens) (UniProt Q14833); test: Agonist activity at mGluR4 assessed as effect on intracellular Ca2+ level up to 30 uM by cell based FLIPR assay; type: functional; in short: as §1
[30] = biological target: Metabotropic glutamate receptor 1 (Homo sapiens) (UniProt Q13255); test: Agonist activity at mGluR1 assessed as effect on intracellular Ca2+ level up to 30 uM by cell based FLIPR assay; type: functional; in short: as §1

| SMILES | inhibition [1] [%] | Activity [2] [%] | solubility [3] [µM] | Activity [4] [%] | inhibition [5] [%] | inhibition [6] [%] | Kp [7] | Activity [8] [%] | Tmax [9] [h] | microsomal CLint [10] [µL/min/mg] | inhibition [11] | inhibition [12] [%] | half-life [13] [min] | inhibition [14] [%] | Activity [15] [%] | Activity [16] [%] | Vd [17] [L/kg] | microsomal CLint [18] [µL/min/mg] | inhibition [19] [%] | inhibition [20] [%] | also measured |
| --- | --- | --- | --- | --- | --- | --- | --- | --- | --- | --- | --- | --- | --- | --- | --- | --- | --- | --- | --- | --- | --- |
| N#Cc1cc(F)cc(-c2nc(-c3ccc(F)cn3)no2)c1 | < 50 | < 50 | 4.2 (≈ 1.19 µg/mL) | < 50 | < 50 | < 50 | 1 | < 50 | 4 | 10 | Dose-dependent effect | 100 | 150 | < 50 | < 50 | < 50 | 1.6 | 13.5 | 100 | < 50 | Activity [21]: < 50%; Activity [22]: < 50%; inhibition [23]: < 50%; inhibition [24]: Dose-dependent effect; pIC50 [25]: 8.59; inhibition [26]: inactive; Activity [27]: < 50%; Activity [28]: < 50%; Activity [29]: < 50%; Activity [30]: < 50% |
| N#Cc1ccc(-c2noc(-c3cc(F)cc(C#N)c3)n2)nc1 | < 50 | < 50 | 16.1 (≈ 4.69 µg/mL) | < 50 | < 50 | < 50 | 1 | < 50 | 3 | 6 | Dose-dependent effect | 100 | 336 | < 50 | < 50 | < 50 | 2 | 3 | 100 | < 50 | Activity [21]: < 50%; Activity [22]: < 50%; inhibition [23]: < 50%; inhibition [24]: Dose-dependent effect; pIC50 [25]: 8.49; inhibition [26]: inactive; Activity [27]: < 50%; Activity [28]: < 50%; Activity [29]: < 50%; Activity [30]: < 50% |
